ChEMBL document CHEMBL4840309, “Nanomolar inhibition of human OGA by 2-acetamido-2-deoxy-d-glucono-1,5-lactone semicarbazone derivatives” (Eur J Med Chem, 2021)

What was measured:
HEXA/HEXB [1] = biological target: T1, HEXA/HEXB (Bos taurus, UniProt Q0V8R6+H7BWW2); experiment: Competitive inhibition of cow HexA/HexB (unknown origin) using pNP-GlcNAc as substrate assessed as inhibition constant by measuring liberation of nitrophenol preincubated with enzyme followed by substrate addition by Dixon plot analysis; type: protein
T1 sequence (Q0V8R6 whole entry): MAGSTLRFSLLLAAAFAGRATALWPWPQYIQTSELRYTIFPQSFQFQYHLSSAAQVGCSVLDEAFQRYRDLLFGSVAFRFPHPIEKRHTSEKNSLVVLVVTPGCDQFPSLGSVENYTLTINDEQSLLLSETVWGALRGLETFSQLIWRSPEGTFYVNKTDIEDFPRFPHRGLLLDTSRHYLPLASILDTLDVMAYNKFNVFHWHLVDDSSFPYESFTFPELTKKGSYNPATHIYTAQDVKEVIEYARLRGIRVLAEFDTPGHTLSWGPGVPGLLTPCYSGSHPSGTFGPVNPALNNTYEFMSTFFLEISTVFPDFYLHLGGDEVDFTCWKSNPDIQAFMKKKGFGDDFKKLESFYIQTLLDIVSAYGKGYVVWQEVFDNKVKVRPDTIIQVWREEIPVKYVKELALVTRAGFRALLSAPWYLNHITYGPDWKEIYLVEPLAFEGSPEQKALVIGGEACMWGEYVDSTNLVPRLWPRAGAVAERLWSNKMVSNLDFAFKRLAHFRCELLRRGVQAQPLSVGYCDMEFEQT
T1 sequence (H7BWW2 whole entry): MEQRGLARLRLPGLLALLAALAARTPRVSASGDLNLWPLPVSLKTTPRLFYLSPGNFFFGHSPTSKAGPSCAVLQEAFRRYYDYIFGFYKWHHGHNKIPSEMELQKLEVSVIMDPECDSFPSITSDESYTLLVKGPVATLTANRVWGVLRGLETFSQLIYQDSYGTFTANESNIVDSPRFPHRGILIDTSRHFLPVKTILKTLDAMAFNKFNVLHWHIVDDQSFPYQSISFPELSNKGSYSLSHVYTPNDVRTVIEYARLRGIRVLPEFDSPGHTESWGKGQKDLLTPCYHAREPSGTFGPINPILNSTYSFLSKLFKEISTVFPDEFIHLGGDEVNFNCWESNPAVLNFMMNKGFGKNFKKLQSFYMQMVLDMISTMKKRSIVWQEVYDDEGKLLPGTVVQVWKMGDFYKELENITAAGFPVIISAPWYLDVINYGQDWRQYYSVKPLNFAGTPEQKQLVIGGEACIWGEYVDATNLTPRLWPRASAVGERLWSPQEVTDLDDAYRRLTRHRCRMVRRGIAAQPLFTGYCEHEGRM

Protein O-GlcNAcase [2] = biological target: T2, Protein O-GlcNAcase (Homo sapiens, UniProt O60502); experiment: Competitive inhibition of N-terminal His-tagged human OGA using pNP-GlcNAc as chromogenic substrate assessed as inhibition constant by measuring liberation of nitrophenol preincubated with enzyme followed by substrate addition by Dixon plot analysis
T2 sequence (O60502 whole entry): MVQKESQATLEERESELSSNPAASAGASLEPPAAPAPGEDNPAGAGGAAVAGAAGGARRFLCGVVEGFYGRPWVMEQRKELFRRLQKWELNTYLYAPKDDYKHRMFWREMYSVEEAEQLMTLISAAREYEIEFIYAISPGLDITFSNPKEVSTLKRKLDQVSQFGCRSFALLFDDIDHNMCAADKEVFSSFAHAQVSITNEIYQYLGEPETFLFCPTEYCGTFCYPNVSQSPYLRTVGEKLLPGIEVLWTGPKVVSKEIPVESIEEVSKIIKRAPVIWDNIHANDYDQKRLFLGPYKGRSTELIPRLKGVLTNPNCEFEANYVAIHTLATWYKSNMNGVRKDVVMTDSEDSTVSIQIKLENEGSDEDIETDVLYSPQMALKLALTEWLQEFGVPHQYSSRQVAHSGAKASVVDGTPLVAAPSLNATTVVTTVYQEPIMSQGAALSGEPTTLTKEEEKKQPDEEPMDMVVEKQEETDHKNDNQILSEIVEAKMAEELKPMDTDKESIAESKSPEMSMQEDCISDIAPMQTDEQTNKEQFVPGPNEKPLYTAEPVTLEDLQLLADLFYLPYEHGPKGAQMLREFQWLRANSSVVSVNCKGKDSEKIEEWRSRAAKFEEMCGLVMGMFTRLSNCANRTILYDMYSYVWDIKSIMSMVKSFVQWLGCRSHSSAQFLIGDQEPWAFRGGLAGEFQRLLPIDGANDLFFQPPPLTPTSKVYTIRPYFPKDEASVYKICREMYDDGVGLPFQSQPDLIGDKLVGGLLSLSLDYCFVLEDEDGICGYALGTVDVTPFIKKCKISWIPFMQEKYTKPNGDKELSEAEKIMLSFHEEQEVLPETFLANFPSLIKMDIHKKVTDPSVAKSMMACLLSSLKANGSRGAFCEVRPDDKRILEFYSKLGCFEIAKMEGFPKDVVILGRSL
Outline: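 His6-tagged full-length human OGA (Rosetta(DE3), Co2+ IMAC), 33 nM. Pre-incubated with inhibitor at 37 °C in 50 mM potassium phosphate, pH 7.5, 1 ml. Started by adding pNP-GlcNAc at three concentrations. Release of p-nitrophenol followed continuously at 400 nm. Initial rates in triplicate; Ki by linear regression of Dixon plots; modality checked by Cornish-Bowden plots.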

Protein O-GlcNAcase [3] = biological target: T2, Protein O-GlcNAcase; experiment: Inhibition of OGA (unknown origin) using pNP-O-GlcNAc as substrate assessed as inhibition constant incubated for 30 mins
Protein O-GlcNAcase [4] = biological target: T2, Protein O-GlcNAcase; experiment: Competitive inhibition of N-terminal His-tagged human OGA using 4-Mu-GlcNAc as substrate assessed as inhibition constant by measuring liberation of […] preincubated with enzyme followed by substrate addition by Cornish-Bowden method
Outline: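 Full-length long isoform of human OGA with an N-terminal His6 tag, expressed in E. coli Rosetta(DE3) and purified on Co2+ IMAC. 3 nM enzyme was pre-incubated at 37 °C with inhibitor (0–100 nM) in 50 mM potassium phosphate, pH 7.5. Reaction was started with 4-MU-GlcNAc at three levels. Fluorescence (ex 360, em 450) was read every 10 s for 10 min. Triplicates; Ki from Dixon plot; mode by Cornish-Bowden.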

HEXA/HEXB [5] = biological target: T1, HEXA/HEXB; experiment: Inhibition of HexA/HexB (unknown origin); type: protein assay, Homo sapiens

Ki (HEXA/HEXB [1]) [nM] | Ki (Protein O-GlcNAcase [2]) [nM] | Ki (Protein O-GlcNAcase [3]) [nM] | Ki (Protein O-GlcNAcase [4]) [nM] | Ki (HEXA/HEXB [5]) [nM] | Compound
413 | 270 | – | – | – | COc1ccc(NC(=O)N/N=C2\O[C@H](CO)[C@@H](O)[C@H](O)[C@H]2NC(C)=O)cc1
125 | 167 | – | – | – | CC(=O)N[C@H]1/C(=N/NC(=O)Nc2ccc(C(F)(F)F)cc2)O[C@H](CO)[C@@H](O)[C@@H]1O
170 | – | – | 83 | – | CC(=O)N[C@H]1/C(=N/NC(=O)Nc2ccc(Cl)cc2)O[C@H](CO)[C@@H](O)[C@@H]1O
332 | 155 | – | – | – | CC(=O)N[C@H]1/C(=N/NC(=O)Nc2ccc(C)cc2)O[C@H](CO)[C@@H](O)[C@@H]1O

Further lines, the compound ahead of its results:

Compound | Ki (HEXA/HEXB [1]) [nM] | Ki (Protein O-GlcNAcase [2]) [nM] | Ki (Protein O-GlcNAcase [3]) [nM] | Ki (Protein O-GlcNAcase [4]) [nM] | Ki (HEXA/HEXB [5]) [nM]
CC(=O)N[C@H]1/C(=N/NC(=S)Nc2ccccc2)O[C@H](CO)[C@@H](O)[C@@H]1O | 30000 | 27000 | – | – | –
CC(=O)N[C@H]1/C(=N/NC(=O)Nc2cccc3ccccc23)O[C@H](CO)[C@@H](O)[C@@H]1O | 154 | 506 | – | – | –
CC(=O)N[C@H]1/C(=N/O)O[C@H](CO)[C@@H](O)[C@@H]1O | – | – | 1600 | – | –
CC(=O)N[C@H]1/C(=N/NC(=O)Nc2ccc3ccccc3c2)O[C@H](CO)[C@@H](O)[C@@H]1O | 47 | – | – | 36 | –
CC(=O)N[C@H]1/C(=N/NC(=O)Nc2ccccc2)O[C@H](CO)[C@@H](O)[C@@H]1O | 205 | 190 | – | – | 130
